High-throughput results (PubChem)
TRPC4 block: TRPC4 (mouse) channel inhibition; HEK293 TRPC4beta/mu-opioid, DAMGO-evoked Fluo4 calcium flux; hits give low values; B-score at 10 µM; 0.39% of 300,000 active;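 active = B-score over 3 SD under the library average, no early fluorescence shift, positive overall ratio signal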
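Material: HEK293 cells with stable TRPC4beta plus mu-opioid receptor expression / Probe or stimulus: DAMGO in two steps, submaximal then maximal / Compound: single concentration per test compound / Technique: kinetic Fluo4 fluorescence imaging of calcium influx / Read-out: per-well B score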
TRPC4 potent: allosterically enhances the mouse TRPC4 cation channel; B-score at 10 µM; 0.42% of 310,000 active; HEK293 TRPC4beta/mu-opioid, DAMGO EC20, Fluo-4 Ca2+ flux; hits give high values; Q9QUQ5;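 active = B-score of calcium response area above 5 SD of library B-scores, with initial fluorescence ratio within 5 SD of library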;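 also: B-score of integrated fluorescence ratio over time as area under calcium response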
TRPC4 agonist: opens the mouse TRPC4 cation channel; Q9QUQ5; HEK293 TRPC4beta/mu-opioid, Fluo4 calcium fluorescence; hits give high values; B-score at 10 µM; 0.49% of 310,000 active; AID 2237;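 active = B-score above 5 SD of library B-scores, and initial fluorescence ratio not above library mean plus 5 SD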;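 also: positive B-score marks a calcium rise read as TRPC4 activation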
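Assay system: HEK293 stable line with TRPC4beta plus mu-opioid receptor. Times: dye 45 min RT, read 110 s. Measured by: kinetic Fluo4 calcium fluorescence. Measure: B score of integrated ratio. Controls: assay buffer as low control, maximal DAMGO as high control.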
TRPC6 act: activators of mouse TRPC6 channel; B-score at 10 µM; Q61143; HEK293-TRPC6 membrane potential dye fluorescence; hits give high values; AID 2550; 0.13% of 310,000 active;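 active = B-score of the integrated fluorescence ratio above library mean plus 3 SD, and starting fluorescence ratio within library mean plus 5 SD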;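 also: higher score means more depolarization so channel activation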
Target sequence (Q61143 whole entry, looked up): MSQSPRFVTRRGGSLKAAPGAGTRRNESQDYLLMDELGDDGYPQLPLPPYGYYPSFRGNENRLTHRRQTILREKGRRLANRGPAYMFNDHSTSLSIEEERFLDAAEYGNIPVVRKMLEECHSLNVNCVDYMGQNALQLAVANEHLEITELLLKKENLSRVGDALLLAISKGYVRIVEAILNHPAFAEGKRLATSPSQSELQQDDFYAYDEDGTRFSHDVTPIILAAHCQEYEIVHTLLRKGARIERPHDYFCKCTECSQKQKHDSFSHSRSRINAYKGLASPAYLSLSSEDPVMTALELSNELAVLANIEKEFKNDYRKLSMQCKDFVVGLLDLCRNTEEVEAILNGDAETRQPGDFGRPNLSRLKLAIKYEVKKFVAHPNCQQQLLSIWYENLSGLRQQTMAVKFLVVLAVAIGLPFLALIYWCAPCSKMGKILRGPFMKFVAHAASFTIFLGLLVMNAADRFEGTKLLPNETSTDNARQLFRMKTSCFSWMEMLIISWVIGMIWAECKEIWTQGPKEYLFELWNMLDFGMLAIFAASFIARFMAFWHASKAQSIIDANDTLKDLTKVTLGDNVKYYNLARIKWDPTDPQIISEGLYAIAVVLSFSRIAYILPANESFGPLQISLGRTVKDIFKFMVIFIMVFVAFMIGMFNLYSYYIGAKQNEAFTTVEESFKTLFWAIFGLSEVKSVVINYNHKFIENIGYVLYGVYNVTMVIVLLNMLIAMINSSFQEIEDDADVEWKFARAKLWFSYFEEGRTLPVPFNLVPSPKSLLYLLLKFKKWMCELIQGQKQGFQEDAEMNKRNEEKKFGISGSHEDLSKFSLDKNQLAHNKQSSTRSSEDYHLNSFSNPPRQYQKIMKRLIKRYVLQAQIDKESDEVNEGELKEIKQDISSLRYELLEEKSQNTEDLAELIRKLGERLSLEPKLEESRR
TRPC6 inh: mouse TRPC6 channel inhibition. Q61143. HEK293-TRPC6, membrane potential dye, ACh-evoked depolarization; hits give low values. 1.1% of 310,000 active. AID 2553. B-score at 10 µM;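 active = B-score under library mean minus 3 SD, initial fluorescence not abnormally high, positive integrated signal ratio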;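 also: B-score derived from integrated fluorescence ratio over the kinetic read; more negative B-score means stronger inhibition of depolarization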
TRPC4 sel inh 2: second check of whether TRPC6 inhibitors also affect mouse TRPC4. HEK293 TRPC4/MOR, membrane potential dye fluorescence; channel activated by saturating DAMGO dose. shares compounds with TRPC6 inh. AID 2776. 42% of 920 active. inhibition, % at 10 µM;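 active = compounds whose fluorescence signal differed from control wells by over 3 SD, either direction, in both duplicate plates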
TRPC4 spec: tests whether TRPC6 inhibitors also affect mouse TRPC4; shares compounds with TRPC6 inh; AID 2777; 61% of 920 active; activity change, negative = inhibition, % at 10 µM; HEK293 TRPC4/mu-opioid, membrane potential fluorescence;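 active = rise or fall in signal beyond 3 SD of buffer-only wells in both replicate plates, either sign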;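 also: integrated kinetic ratio of fluorescence range over baseline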
HEK293 MPD ctr 2-1: second counter-screen for TRPC6 inhibitors: parental HEK293 cells; shares compounds with TRPC6 inh; parental HEK293 membrane potential dye fluorescence; maximal acetylcholine challenge after compound addition; signal change vs control, % at 10 µM; 31% of 920 active; AID 2779;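 active = membrane potential signal moving either way by over 3 SD of the maximum-effect control, in both duplicate plates, meaning non-specific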
HEK293 MPD ctr-1: parental HEK293 nonspecific activity of TRPC6 inhibitors; 60% of 920 active; shares compounds with TRPC6 inh; parental HEK293 membrane potential dye fluorescence; membrane potential signal change, % at 10 µM;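 active = membrane potential signal shifting up or down by more than 3 SD of buffer-only wells, on both duplicate plates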
HEK293 MPD ctr-2: checks TRPC6 modulator effects in parental HEK293 cells; 51% of 2,400 active; membrane potential dye fluorescence; AID 488924; membrane potential signal change, % at 10 µM; shares compounds with TRPC6 inh;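 active = membrane potential signal moves up or down beyond 5 SD from buffer-only wells, on both duplicate plates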
HEK293 MPD ctr 2-2: parental HEK293 nonspecific activity of TRPC6 modulators, second screen | shares compounds with TRPC6 inh | membrane potential dye fluorescence; after compound, maximal acetylcholine stimulation | inhibition, % at 10 µM | 14% of 2,400 active | AID 488926;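 active = membrane potential signal drops by more than 5 SD from the mean control signal, in both duplicate plates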;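 also: plate controls were acetylcholine ECmax control wells for no effect and buffer only wells for full effect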
TRPC4 ctr mod: tests whether TRPC6 modulators also affect mouse TRPC4. 69% of 2,400 active. AID 488927. HEK293 TRPC4/mu-opioid, membrane potential fluorescence. percent change from control (negative = decrease, positive = increase), % at 10 µM. shares compounds with TRPC6 inh;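 active = membrane potential signal moved up or down beyond 5 SD of buffer control wells, in both duplicate plates, actives on both sides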;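 also: plate controls were assay buffer wells for no effect and DAMGO maximal-effect wells for full effect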
TRPC4 ctr inh 2: second check of whether TRPC6 modulators also affect mouse TRPC4; shares compounds with TRPC6 inh; HEK293 TRPC4/mu-opioid, membrane potential dye fluorescence; stimulated with maximal-effect DAMGO; inhibition, % at 10 µM; 55% of 2,400 active; AID 488928;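 active = drop in membrane potential signal beyond 5 SD of the control wells in both duplicate plates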;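 also: TRPC4 counter screen for TRPC6 hits run under conditions tuned for TRPC6 not TRPC4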
TRPC6 inh conf: mouse TRPC6 inhibitor confirmation | shares compounds with TRPC6 inh | HEK293-TRPC6, membrane potential dye, ACh-evoked depolarization | inhibition, % at 10 µM | 43% of 3,300 active | AID 488960;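 active = fluorescence ratio falls more than 5 SD below the full-stimulation control mean, in both duplicate runs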;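 also: integrated fluorescence ratio of peak minus minimum over baseline after agonist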
TRPC6 act confirm: mouse TRPC6 activator confirmation | shares compounds with TRPC6 inh | HEK293-TRPC6 membrane potential dye fluorescence, FDSS | activation, % at 10 µM | 11% of 2,800 active;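 active = ratio signal rise beyond 5 SD above unstimulated control wells' mean, seen in both duplicate runs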;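 also: plate controls were buffer EC0 wells for no effect and acetylcholine ECmax response for full effect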
Starred values were filed as active, the others as inactive; i = inactive; / = no result given; + = active, no number. The list is not random: actives were taken first. Their share in the collection is about 2.3%.

SMILES	TRPC4 block	TRPC4 potent	TRPC4 agonist	TRPC6 act	TRPC6 inh	HEK293 MPD ctr-2	HEK293 MPD ctr 2-2	TRPC4 ctr mod	TRPC4 ctr inh 2	TRPC6 inh conf	TRPC6 act confirm	others
O=[N+]([O-])c1cc(/C=N/n2cnnc2)ccc1N1CCCC1	i	i	i	i	-5.17*	-76.0%*	i	-15.0%*	i	i	i
CC1CCN(S(=O)(=O)c2cnc(Cl)c(Br)c2)CC1	i	i	i	i	-5.34*	i	i	i	i	68.0%*	/
O=[N+]([O-])c1cc(/C=N/O)ccc1N1CCCC1	i	i	i	i	i	/	/	/	/	/	/
OCCN(CC#CC(O)(c1ccccc1)c1ccccc1)CCO	i	i	i	i	i	/	/	/	/	/	/
COc1ccc(OC)c(-c2nc(C(=O)NCCCN3CCOCC3)cc3c2[nH]c2ccccc23)c1	i	i	i	i	-6.03*	i	i	i	48.5%*	i	i
Cc1ccc(-n2nc3c(c2NC(=O)c2c(-c4ccccc4Cl)noc2C)CS(=O)(=O)C3)c(C)c1	i	i	i	i	-5.47*	100.0%*	i	24.0%*	i	i	/
CC(C)NC(=O)NC(=O)COC(=O)CCOc1ccccc1	i	i	i	i	i	/	/	/	/	/	/
CCOc1cc(C(=S)N2CCC(O)CC2)ccc1OS(=O)(=O)c1ccc(Br)cc1	i	i	i	i	-8.39*	/	/	/	/	i	i	TRPC4 sel inh 2=i;TRPC4 spec=i;HEK293 MPD ctr 2-1=i;HEK293 MPD ctr-1=i
O=C(CCc1ccccc1)NC1CCCc2ccccc21 (stereo unspecified)	i	i	i	i	-7.45*	/	/	/	/	i	i	TRPC4 sel inh 2=i;TRPC4 spec=6.5%*;HEK293 MPD ctr 2-1=i;HEK293 MPD ctr-1=5.4%*
CCOC(=O)c1cnc2ccc(OCC)cc2c1N1CCN(C)CC1	i	i	i	i	-5.5*	-109.5%*	i	-18.5%*	43.0%*	i	i
Cn1c(CNc2ccc(Cl)cc2)nnc1SCCN1CCCCC1	i	i	i	i	-5.14*	i	i	17.5%*	38.0%*	i	i
COc1cc(S(=O)(=O)N2CCN(c3ccccc3F)CC2)ccc1Cl	i	i	i	i	-5.01*	i	i	i	i	i	i
c1ccc(CNc2nc(CN3CCOCC3)nc3scc(-c4ccccc4)c23)cc1	i	i	i	i	i	/	/	/	/	/	/
CN(Cc1ccccc1)C(=O)c1nc2ccccn2c1CN1CCCC1c1nccs1 (stereo unspecified)	i	i	i	i	i	/	/	/	/	/	/
CCc1ccc2oc(-c3ccc(OC)cc3)cc(=Nc3cccc(C(=O)O)c3)c2c1	i	i	i	i	i	/	/	/	/	/	/
Cc1ccc(NC(=O)C(C)S)cc1 (stereo unspecified)	i	i	i	i	i	/	/	/	/	/	/
CC(=O)c1cccc(Nc2cc(C)nc3ccccc23)c1	i	i	i	i	-5.61*	-120.0%*	i	-19.5%*	47.5%*	i	i
COc1ccc(-n2cc(CNCCCn3ccnc3)c(-c3cccc(F)c3)n2)cc1	i	i	i	i	-5.96*	i	i	-8.5%*	73.5%*	42.0%*	i
Cc1ccc(N=Nc2c(N)[nH]n3c(=O)cc(-c4ccccc4)nc23)cc1	i	i	i	i	-8.56*	/	/	/	/	79.3%*	i	TRPC4 sel inh 2=52.5%*;TRPC4 spec=-17.3%*;HEK293 MPD ctr 2-1=i;HEK293 MPD ctr-1=-220.0%*
CN1CCN(C2Cc3ccccc3Sc3cc(C(F)(F)F)ccc32)CC1 (stereo unspecified)	i	i	i	i	i	/	/	/	/	/	/
CC(=O)Nc1ccc(NC(=O)C2CCCN(S(=O)(=O)c3ccc(-n4cnnn4)cc3)C2)cc1 (stereo unspecified)	i	i	i	i	-6.61*	/	/	/	/	i	i	TRPC4 sel inh 2=i;TRPC4 spec=i;HEK293 MPD ctr 2-1=i;HEK293 MPD ctr-1=i
CCCCOc1ccc(Br)cc1CSC(=N)N	i	i	i	i	-6.94*	/	/	/	/	76.5%*	i	TRPC4 sel inh 2=18.5%*;TRPC4 spec=4.3%*;HEK293 MPD ctr 2-1=i;HEK293 MPD ctr-1=6.7%*
CCOc1ccc(Cl)cc1/C=N/NC(=O)c1ccccc1	i	i	i	i	i	/	/	/	/	/	/
Cc1cc(OCCCn2ccnc2)ccc1C(C)C	i	i	i	i	i	/	/	/	/	/	/
C/C(=N\Nc1nc2ccccc2[nH]1)c1ccc(C)o1	i	i	i	i	-6.04*	-139.5%*	59.5%*	-26.5%*	79.5%*	75.5%*	i
SMILES	TRPC4 block	TRPC4 potent	TRPC4 agonist	TRPC6 act	TRPC6 inh	HEK293 MPD ctr-2	HEK293 MPD ctr 2-2	TRPC4 ctr mod	TRPC4 ctr inh 2	TRPC6 inh conf	TRPC6 act confirm	others
CCCCCCN1C=CC(=C/C=C(\C#N)C(=O)OCC)C=C1	i	i	61*	78.1*	-9.55*	+	87.0%*	250.0%*	i	i	566.0%*
CC1CCN(c2nc3ccc(C(=O)N4CCN(Cc5ccccc5)CC4)cc3s2)CC1	i	i	i	i	i	/	/	/	/	/	/
O=C1c2ccccc2NC(c2ccccc2)N1c1ccc(O)cc1 (stereo unspecified)	i	i	i	i	i	/	/	/	/	/	/
CS(=O)(=O)N(CC(=O)NCCc1ccccc1)c1cccc([N+](=O)[O-])c1	i	i	i	i	i	/	/	/	/	/	/
CC(=O)Nc1ccc(S(=O)(=O)NC(CC(=O)O)c2ccc(OC(C)C)cc2)cc1 (stereo unspecified)	i	i	i	i	i	/	/	/	/	/	/
O=c1c2ccccc2[nH]c(=S)n1CCN1CCCC1	i	i	i	i	i	/	/	/	/	/	/
